SMILES strings stand for the structures. Calls of active or inactive are those of the source. The calls are words filed in the database; no cut-off is given here.

Series [1] has as its system NCI-H1975. Nature of the series: Antiproliferative activity against human NCI-H1975 cells at 5 uM after 72 hrs by MTT assay. The class given is functional, cell-based. The method, boiled down: (§1)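 Single-concentration screen at 5 μM. Cells seeded at 3000 per well, cultured overnight, treated 72 h. MTT (5 mg/mL stock) added for 4 h, formazan dissolved in DMSO, absorbance at 490 nm. Growth inhibition rate = [1 − A treated/A control]×100%.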
Background: Tetrazolium dyes change colour on reduction, which living cells bring about.

In series [2] the test system is NCI-H460. Nature of the series: Antiproliferative activity against human NCI-H460 cells at 5 uM after 72 hrs by MTT assay. The class given is functional, cell-based. A digest of the protocol: as §1
The subject of series [3] is A549. Put plainly: Antiproliferative activity against human A549 cells at 5 uM after 72 hrs by MTT assay. Format: functional, cell-based. The method, boiled down:
as §1

The test system of series [4] is NCI-H1975. Nature of the series: Antiproliferative activity against human NCI-H1975 cells after 72 hrs by MTT assay. The class given is functional, cell-based. The conditions noted are these: NCI-H1975, 72 h. The method, boiled down: (§2)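 Cells seeded at 3000 per well, cultured overnight, then exposed to compounds for 72 h at 37 °C, 5% CO2. MTT (5 mg/mL stock) added for 4 h, formazan dissolved in DMSO, absorbance read at 490 nm. Inhibition calculated as [1 − A treated/A control]×100%, and IC50 derived from the inhibition data. Mean ± SEM of three independent experiments.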

Series [5] relates to A549. Put plainly: Antiproliferative activity against human A549 cells after 72 hrs by MTT assay. Format: functional, cell-based. As to conditions: A549, 72 h. A digest of the protocol: as §2
The test system of series [6] is NCI-H460. Nature of the series: Inhibition of colony formation in human NCI-H460 cells after 12 hrs by crystal violet staining-based assay. Format: functional, cell-based. A digest of the protocol: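 Cells seeded at 1000 per well and grown overnight. Exposed to compounds at 1.25, 2.5 and 5 μM for 12 h, then switched to normal medium for about 8 days. Colonies stained with crystal violet and photographed.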

For series [7], the system named is NCI-H460. Nature of the series: Antiproliferative activity against human NCI-H460 cells at 5 uM after 12 to 72 hrs by MTT assay. The class given is functional, cell-based. As to conditions: TDE = time-dependent effect. A digest of the protocol: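 Time course at 5 μM, with exposures of 12, 24, 48 and 72 h. Cells seeded at 3000 per well after overnight attachment. Viability read by MTT (5 mg/mL stock, 4 h), formazan dissolved in DMSO, absorbance at 490 nm.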

In series [8] the test system is NCI-H460. Put plainly: Antiproliferative activity against human NCI-H460 cells after 72 hrs by MTT assay. Format: functional, cell-based. As to conditions: NCI-H460, 72 h. The method, boiled down: as §2
In series [9] the test system is NCI-H460. Nature of the series: Antiproliferative activity against human NCI-H460 cells assessed as reduction in cell viability preincubated with 5 mM NAC for 1 hr followed by compound addition at 5 uM after 48 hrs by MTT assay. Format: functional, cell-based. The method, boiled down:
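Cells pre-incubated with 5 mM NAC for 1 h, then exposed to compound at 5 μM for 48 h. Viability read by MTT at 490 nm after formazan solubilisation in DMSO. Groups compared against compound-only and NAC-only treatments.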

In series [10] the test system is NCI-H460. Nature of the series: Induction of pyroptosis in human NCI-H460 cells assessed as reduction in pro-caspase-3 protein expression at 5 uM by Western blot analysis. The class given is functional, cell-based. The conditions noted are these: TDE = time-dependent effect. In general terms: In western blotting, separated proteins are transferred to a membrane and probed.

Series [11] deals with NCI-H460. Put plainly: Induction of pyroptosis in human NCI-H460 cells assessed as release of cellular content at 20 uM after 19 to 24 hrs by bright field microscopic analysis. The class given is functional, cell-based. A digest of the protocol:
(§3)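 Cells plated at 300,000/well 24 h before stimulation, then exposed to compound at 20 μM for 19 and 24 h. Cisplatin (20 μg/mL, 24 h) run alongside, with DMSO-treated cells as control. Morphology recorded by static bright-field microscopy.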

The subject of another series is Mus musculus. Put plainly: (§4) Acute toxicity in BALB/c mouse assessed as mortality at 500 mg/kg, ip administered as single dose on day 1 measured during 14 days. Format: organism-based. As to conditions: in vivo, 336 h. The method, boiled down:
(§5)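 Male wild-type BALB/c mice (26-33 g), randomised into groups of n=6 (vehicle, reference agent, test). Single intraperitoneal injection at 500 mg/kg on the first day only. Housed on a 12 h light-dark cycle at 25 °C with free water and diet. Deaths recorded over 14 days, then all animals euthanised.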

The test system of series [12] is NCI-H460. Nature of the series: Induction of intracellular ROS accumulation in human NCI-H460 cells pre-treated with 5 mM NAC for 1 hr followed by compound addition at 10 uM for 3 hrs by DCFH-DA staining-based flow cytometric analysis. Format: functional, cell-based. A digest of the protocol: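 Cells plated at 300,000/well for 24 h, pretreated with 5 mM NAC for 1 h, then given compound at 10 μM for 3 h. Loaded with DCFH-DA (10 μM) for 30 min at 37 °C in the dark in serum-free medium. Read by flow cytometry.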
A general note: Flow cytometry measures light scatter and fluorescence of single cells or particles in a stream.

For series [13], the system named is NCI-H460. Nature of the series: Inhibition of colony formation in human NCI-H460 cells preincubated with 5 mM NAC for 1 hr followed by compound addition at 5 uM after 12 hrs by crystal violet staining-based assay. Format: functional, cell-based. A digest of the protocol: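 Cells pre-incubated with 5 mM NAC for 1 h, then exposed to compound at 5 μM for 12 h. Medium replaced with fresh medium and colonies grown about 8 days. Colonies stained with crystal violet and imaged.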

Series [14] deals with NCI-H460. Nature of the series: Induction of intracellular ROS accumulation in human NCI-H460 cells at 10 uM after 3 to 24 hrs by DCFH-DA staining-based flow cytometric analysis. The class given is functional, cell-based. A digest of the protocol:
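Cells plated at 300,000/well for 24 h, then treated at 10 μM for 3, 6, 12 and 24 h. Switched to serum-free medium and loaded with DCFH-DA (10 μM) for 30 min at 37 °C in the dark. Cells collected and analysed by flow cytometry.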

For series [15], the system named is NCI-H460. Put plainly: Induction of pyroptosis in human NCI-H460 cells assessed as cytoplasmic swelling at 20 uM after 19 to 24 hrs by bright field microscopic analysis. Format: functional, cell-based. A digest of the protocol:
as §3

The subject of series [16] is NCI-H460. Put plainly: Induction of pyroptosis in human NCI-H460 cells pretreated with 20 mM NAC for 4 hrs followed by compound addition assessed as at 20 uM after 24 hrs by bright field microscopic analysis. The class given is functional, cell-based. The method, boiled down:
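Cells plated at 300,000/well, pretreated with NAC (20 mM) for 4 h, then given compound at 20 μM for 24 h. Pyroptotic morphology recorded by bright-field microscopic imaging, with DMSO-treated cells as control.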

Series [17] relates to NCI-H460. Nature of the series: Induction of pyroptosis in human NCI-H460 cells at 20 uM assessed as loss of osmotic potential at 20 uM after 19 to 24 hrs by bright field microscopic analysis. Format: functional, cell-based. The method, boiled down: as §3
Series [18] in a line: as §4. The class given is organism-based. As to conditions: BALB/c, in vivo. A digest of the protocol:
as §5

In the case of `C=CC(=O)Nc1ccc(C(=O)/C=C/c2cccc(F)c2)cc1`, the result with NCI-H1975 [1] and in the series with NCI-H460 [2] was Active.

In the case of `C=CC(=O)Nc1ccc(C(=O)/C=C/c2ccc(Cl)cc2)cc1`, the outcome in the series on A549 [3] was inactive. Moreover, the outcome with NCI-H1975 [1] and with NCI-H460 [2] was Active.

In the case of `C=CC(=O)Nc1ccc(C(=O)/C=C/c2cccc(Cl)c2Cl)cc1`, the result in the series on NCI-H1975 [1] and in the series on NCI-H460 [2] was Active.

For `C=CC(=O)Nc1ccc(C(=O)/C=C/c2ccccc2)cc1`, the outcome with NCI-H1975 [1] and in the series on NCI-H460 [2] was Active.

On to `C=CC(=O)Nc1ccc(C(=O)/C=C/c2ccccc2Br)cc1`, for which the half-inhibitory concentration (IC50) with NCI-H1975 [4] stood at 5.2 µM; in the series with A549 [5], 4.4 µM; in the series with NCI-H460 [8], 2.2 µM. Besides, the result in the series with NCI-H1975 [1] and with NCI-H460 [2] was Active. Also, the inhibition entry in the series on NCI-H460 [6] is “Dose-dependent effect”. Also, the Activity entry in the series on NCI-H460 [7] is “Tde”.

For the compound `C=CC(=O)Nc1ccc(C(=O)/C=C/c2ccccc2F)cc1`, the outcome with NCI-H1975 [1] and in the series with NCI-H460 [2] was Active.

Take `C=CC(=O)Nc1ccc(C(=O)/C=C/c2ccccc2Cl)cc1`: the outcome with NCI-H460 [9], with NCI-H460 [12] and with NCI-H460 [16] was inactive. Also, the IC50 came to 5.7 µM in the series on NCI-H1975 [4], 3.2 µM in the series with A549 [5] and 2.3 µM in the series with NCI-H460 [8]. Further, the Activity entry is “Tde” with NCI-H460 [10], “Non-Toxic” in the series with Mus musculus and “Tde” in the series on NCI-H460 [7]. In addition, the result in the series on A549 [3], in the series on NCI-H1975 [1], in the series with NCI-H460 [11], in the series with NCI-H460 [2], in the series with NCI-H460 [14] and with NCI-H460 [15] was Active. In the series on NCI-H460 [17], the result was Active. In addition, the inhibition entry in the series with NCI-H460 [6] was “Dose-dependent effect”. Also, in the series on NCI-H460 [13], the inhibition result was “inactive”.

For the compound `C=CC(=O)Nc1ccc(C(=O)/C=C/c2cc(OC)ccc2F)cc1`, the result in the series on NCI-H1975 [1] and in the series with NCI-H460 [2] was Active.

`C=CC(=O)Nc1ccc(C(=O)/C=C/c2ccc(OC)c(OC)c2)cc1`: the result in the series with A549 [3] was inactive. For the same compound, the outcome in the series on NCI-H1975 [1] and in the series with NCI-H460 [2] was Active.

For the compound `C=CC(=O)Nc1ccc(C(=O)/C=C/c2ccccc2C(F)(F)F)cc1`, the outcome in the series on A549 [3], in the series with NCI-H1975 [1] and in the series on NCI-H460 [2] was Active.

With `Nc1ccc(C(=O)/C=C/c2ccccc2Cl)cc1`, the outcome in the series on A549 [3], in the series with NCI-H1975 [1] and in the series on NCI-H460 [2] was Active.

With `C=CC(=O)Nc1ccc(C(=O)/C=C/c2ccc(N(C)C)cc2)cc1`, the result with A549 [3] was inactive. For the same compound, the outcome in the series on NCI-H1975 [1] and in the series with NCI-H460 [2] was Active.

On to `C=CC(=O)Nc1ccc(C(=O)/C=C/c2cc(OC)ccc2OC)cc1`, for which the result with NCI-H1975 [1] and with NCI-H460 [2] was Active.

In the case of `C=CC(=O)Nc1ccc(C(=O)/C=C/c2ccc(OC)cc2)cc1`, in the series on A549 [3], the outcome was inactive. Besides, the outcome in the series with NCI-H1975 [1] and with NCI-H460 [2] was Active.

With `C=CC(=O)Nc1ccc(C(=O)/C=C/c2c(F)cccc2F)cc1`, the outcome with NCI-H1975 [1] and with NCI-H460 [2] was Active.

Regarding `C=CC(=O)Nc1ccc(C(=O)/C=C/c2ccc(Cl)cc2Cl)cc1`, the outcome in the series on NCI-H1975 [1] and in the series with NCI-H460 [2] was Active.

In the case of `C=CC(=O)Nc1ccc(C(=O)/C=C/c2cc(OC)c(OC)c(OC)c2)cc1`, the figures for the concentration for half-maximal inhibition (IC50) in the series with NCI-H1975 [4], in the series with A549 [5] and with NCI-H460 [8] were 5.4 µM, 4 µM and 2 µM, respectively. Also, the result with NCI-H1975 [1] and in the series on NCI-H460 [2] was Active. The inhibition result in the series on NCI-H460 [6] was “Dose-dependent effect”. In the series with NCI-H460 [7], the Activity entry was “Tde”.

For `C=CC(=O)Nc1ccc(C(=O)/C=C/c2ccc(F)c(F)c2)cc1`, the outcome in the series with A549 [3] was inactive. The result in the series on NCI-H1975 [1] and in the series with NCI-H460 [2] was Active.

Take `C=CC(=O)Nc1ccc(C(C)=O)cc1`: the result in the series on A549 [3], with NCI-H1975 [1] and in the series on NCI-H460 [2] was Active.

With `O=C1/C(=C/c2ccccc2F)CNC/C1=C\c1ccccc1F`, in [18], the mortality at 336 h is 33.3%.

Regarding `C=CC(=O)Nc1ccc(C(=O)/C=C/c2ccc(Cl)c(Cl)c2)cc1`, the result in the series with A549 [3] was inactive. Besides, the result in the series with NCI-H1975 [1] and in the series on NCI-H460 [2] was Active.

As to `C=CC(=O)Nc1ccc(C(=O)/C=C/c2cccc(OC)c2OC)cc1`, the result with NCI-H1975 [1] and in the series on NCI-H460 [2] was Active.

On to `COc1cc(O)c(CC=C(C)C)c(O)c1C(=O)/C=C/c1ccc(O)cc1` [XANTHOHUMOL], for which the values for the concentration for half-maximal inhibition (IC50) in the series on NCI-H1975 [4], with A549 [5] and in the series with NCI-H460 [8] were 13 µM, 11.9 µM and 7.5 µM, respectively.

By IC50 is commonly meant the concentration that inhibits the measured activity by half. A word on the mortality: it is the share of the test organisms that died.

The record behind these values is ChEMBL document CHEMBL4261590, “Design, synthesis, and evaluation of chalcone analogues incorporate α,β-Unsaturated ketone functionality as anti-lung cancer agents via evoking ROS to induce pyroptosis” (Eur J Med Chem, 2018).
